Rows were chosen to be rich in hits. Some 2.9% of all compounds tested hit in one or more screens of this group.
NALP3 yeast inh = NALP3 inhibition in yeast; AID 2825; inhibition, % at 10 µM; hit rate 0.39% among 330,000; Yeast reconstituted NLRP3/ASC/caspase-1, beta-gal luminescence, 24 h;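 active means inhibition of 50% or more; inactive means inhibition below 50%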;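 further: plate controls were induced DMSO wells for no effect and uninduced yeast grown without galactose for full effect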
VIM-2 inh = inhibitors of Pseudomonas aeruginosa VIM-2 metallo-beta-lactamase. hit rate 0.89% among 290,000. AID 1527. inhibition, % at 5.6 µM. purified VIM-2, nitrocefin hydrolysis, epi-absorbance fluorescence;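 active means inhibition above the mean of all tested compounds plus 3 SD, cutoff set per screening run, cut at about 7.5% in these data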;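 further: red hydrolysis product quenches plate fluorescence so inhibitors raise well fluorescence; 0% = enzyme with DMSO and 100% = DMSO without enzyme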
PolyA inhibitor = yeast polyadenylation inhibition | activity score, % at 12 µM | hit rate 0.02% among 300,000 | S. cerevisiae SKY197-pL101 polyadenylation reporter, beta-gal luminescence; efflux-impaired pdr1/pdr3 knockout yeast; score 100 = 6 SD above DMSO;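 active means lowest replicate activity score at least 50, where 100 means six control SD above control mean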;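 further: yeast exposed to compound for 9 h at 30 °C; higher score means more reporter readthrough which indicates perturbed polyadenylation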
SUMO Mot1 rescue = inhibitors of SUMOylation pathway: yeast Mot1-301 growth rescue; S. cerevisiae Mot1-301 growth rescue, ATP luminescence, 38.5C; percent above DMSO median, 100 means doubled; growth rescue, % at 18.8 µM; hit rate 1% among 320,000; AID 2716;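 active means every valid replicate shows activation above 250% relative to neutral control wells; inactive means the rest, any valid replicate at or below 250%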;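 further: OY570 slx delta 5 strain wells were the positive control but not used for scaling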
NALP1 yeast inh = inhibitors of NALP1 inflammasome in yeast; S. cerevisiae NALP1/ASC/caspase-1 growth, X-gal OD620, 72 h; inhibition, % at 10 µM; hit rate 0.61% among 280,000; AID 2071; in the data active means inhibition mostly above about 24%, no sharp cut-off; inactive means mostly below about 32%
IMP-1 inh = blocks Pseudomonas aeruginosa IMP-1 metallo-beta-lactamase | purified IMP-1, nitrocefin hydrolysis, epi-absorbance fluorescence | inhibition, % at 5.6 µM | hit rate 0.45% among 290,000;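 active means inhibition above the mean plus 3 SD of all compounds in the same screening run, cut at about 4.5% in these data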;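 further: 0% = IMP-1 with DMSO and 100% = DMSO wells lacking enzyme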
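System: purified IMP-1; amount: IMP-1 0.2 nM before substrate addition; compound: single dose, 5.6 µM; times: 25 °C, 15 min preincubation, 25 min reaction; signal: Epi-absorbance via hydrolysed-nitrocefin quenching of white-plate fluorescence, 480/530 nm, EDTA stop; benchmarks: DMSO with and without IMP-1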
NALP3 confirm = confirmation of NALP3 inhibitors in yeast; inhibition, % at 10 µM; hit rate 81% among 1,300; yeast expressing human NALP3, luminescence; shares compounds with NALP3 yeast inh; in the data active means inhibition above about 48%
Casp1-ASC yeast = caspase-1-ASC yeast counter-screen hit; inhibition, % at 10 µM; yeast expressing Caspase-1-ASC, luminescence counter screen; hit rate 66% among 1,000; shares compounds with NALP3 yeast inh
NALP3 retest = retest-confirmed inhibitor of NALP3 in yeast | shares compounds with NALP3 yeast inh | yeast expressing human NALP3, luminescence read-out | inhibition, % at 10 µM | hit rate 53% among 1,000
Starred values were filed as active, the others as inactive; . = no result shown. Unless noted, no stated cut-off is given here; in the data, active means inhibition above about 50%; inactive means the rest.

SMILES | NALP3 yeast inh | VIM-2 inh | PolyA inhibitor | SUMO Mot1 rescue | NALP1 yeast inh | IMP-1 inh | NALP3 confirm | Casp1-ASC yeast | NALP3 retest
COc1ccccc1NC(=O)Nc1ccc(C)cn1 | 61.1* | -1.0 | -22.9 | 15.0 | -3.4 | 1.9 | 76.3* | 68.2* | 64.8*
CC(C)(C)c1ccc(C(=O)NC(=S)N2CCCC2)cc1 | 62.9* | -6.9 | 1.6 | 1.1 | 9.8 | -4.1 | 49.2* | 80.4* | 71.0*
COC(=O)Cc1c(C)c2ccc(OCC(C)=O)c(C)c2oc1=O | 7.4 | 4.9 | -12.1 | -1.4 | 12.2 | 0.1 | . | . | .
COc1ccccc1-c1ccc(SCc2ccc(C)cc2)nn1 | 54.5* | -2.2 | -14.2 | -15.7 | -6.4 | -3.5 | 58.9* | 52.5* | 54.5*
O=C(Nc1ccccc1)c1ccc(S(=O)(=O)N2CCCCC2)cc1 | 51.6* | -0.4 | -12.0 | -5.4 | 8.9 | -3.0 | 63.5* | 40.6 | 36.6
Cc1nc2ccc(C(C(F)(F)F)(C(F)(F)F)C(F)(F)F)cc2[nH]1 | 94.8* | -0.3 | -68.2 | -1.0 | 40.0* | -1.9 | 89.7* | 88.8* | 80.0*
CCOC(=O)C(C)C(C)=O (stereo unspecified) | -0.4 | . | . | 8.0 | . | . | . | . | .
CCCCN(C)CCNC(=O)CCn1nc(-c2ccc(C)cc2)ccc1=O | 13.0 | -2.9 | -5.9 | 1.7 | 11.5 | -1.8 | . | . | .
CCOc1ccc2nc(NC(=O)C3CSC4(C)CCC(=O)N34)sc2c1 (stereo unspecified) | 9.3 | . | . | -8.2 | . | . | . | . | .
c1ccc2oc(SCc3cn4ccccc4n3)nc2c1 | 55.7* | -2.1 | -11.8 | 7.6 | 23.2 | -1.4 | 68.5* | 69.2* | 53.2*
Cc1ccc(-c2n[nH]c(=O)c3ccccc23)cc1S(=O)(=O)NCCO | 2.9 | 1.3 | 13.2 | 38.9 | -3.2 | -1.4 | . | . | .
CCc1cccc(NC(=O)c2cnn(-c3ccccc3)c2C)c1 | 58.8* | -2.6 | -6.4 | -36.8 | 15.0 | -4.6 | 67.1* | 56.8* | 67.2*
COc1ccccc1CNC(=O)c1cccc2c1C(=O)N(Cc1cccnc1)C2 | 17.2 | -1.8 | 5.9 | -20.3 | -1.7 | -1.6 | . | . | .
Cc1ccc(N2C(=O)C3N=NN(CC(=O)N4N=C(c5ccccc5)CC4c4ccccc4)C3C2=O)cc1 (stereo unspecified) | 65.4* | -2.9 | -10.4 | -5.9 | -21.3 | -0.3 | 60.8* | 17.9 | 36.5
N#Cc1nc(COc2ccccc2)oc1N1CCOCC1 | 8.1 | -2.2 | -1.9 | -8.9 | 8.8 | -2.0 | . | . | .
CCCN1CCCc2cc(CN)ccc21 | 53.9* | -0.8 | -17.6 | 15.4 | -1.6 | -5.4 | 59.8* | . | .
C=CCc1ccc(OCCn2nnc3ccccc32)c(OC)c1 | 53.1* | 0.0 | -8.0 | 12.4 | 13.9 | -3.0 | 63.2* | 50.2* | 31.0
O=C(Nc1csc(Cl)c1)c1ccccc1 | 80.5* | . | 18.9 | 17.9 | . | . | 80.9* | 86.0* | 78.6*
Cc1cc(C)nc(NC(=O)CN2C(=O)c3ccccc3S2(=O)=O)n1 | -2.4 | . | -0.9 | 5.6 | . | . | . | . | .
CCN1CCN(C(=S)Nc2cccc(Cl)c2)CC1 | -4.4 | -2.2 | 0.2 | 72.8 | -7.0 | -0.8 | . | . | .
CCCOc1ccc2c3c(c(=O)oc2c1)CCCC3 | 55.3* | 2.3 | -55.1 | -13.0 | 7.4 | -3.3 | 63.3* | 78.0* | 63.6*
Cc1cccc(NC2=C(Cl)C(=O)OC2NC(=O)c2ccccc2)c1 (stereo unspecified) | 20.1 | -1.6 | 9.7 | -8.0 | 47.9 | -4.3 | . | . | .
O=C(O)/C=C/C(=O)Nc1ccc(C2(c3ccc(NC(=O)/C=C/C(=O)O)cc3)c3ccccc3-c3ccccc32)cc1 | 14.6 | -1.6 | 2.6 | 224.4 | 1.7 | -1.1 | . | . | .
CCOc1ccc(C(=O)Nc2cc(-c3nc4ccccc4[nH]3)ccc2Cl)cc1[N+](=O)[O-] | 77.9* | -1.8 | -46.1 | 4.6 | 55.6* | -2.3 | 6.2 | . | .
O=C(Nc1cccc(Cl)c1)c1cc(-c2ccco2)on1 | 59.1* | -0.2 | -11.9 | 102.1 | 18.7 | -0.8 | 74.2* | 62.6* | 48.0
SMILES | NALP3 yeast inh | VIM-2 inh | PolyA inhibitor | SUMO Mot1 rescue | NALP1 yeast inh | IMP-1 inh | NALP3 confirm | Casp1-ASC yeast | NALP3 retest
CN1C/C(=C/c2ccsc2)C(=O)/C(=C/c2ccsc2)C1 | 62.6* | -1.8 | 11.9 | 17.5 | . | -1.8 | 56.0* | 79.0* | 64.7*
CC1=C/C(=N\OS(=O)(=O)c2ccccc2)C(C)=CC1=O | 50.0 | -1.7 | . | -4.8 | 30.7 | -7.3 | 38.9 | . | .
CCOC(=O)C1=C(C)N=c2s/c(=C/c3cccc([N+](=O)[O-])c3O)c(=O)n2C1c1cc(OC)c(OC)c(OC)c1 (stereo unspecified) | 25.4 | 7.5 | -10.3 | -8.7 | -8.8 | -6.2 | . | . | .
CC1(c2nnc(-c3ccccc3)o2)CC(c2c(Cl)cccc2Cl)=NO1 (stereo unspecified) | 55.0* | . | -20.3 | 10.9 | . | . | 70.8* | 32.1 | 37.4
O=C(NCc1ccccn1)C1(C(F)(F)F)C/C(=C\CCO)CCCO1 (stereo unspecified) | 15.8 | . | 18.5 | 10.4 | . | . | . | . | .
O=C(CNC(=O)c1ccccc1Cl)NCC(c1cccs1)N1CCOCC1 (stereo unspecified) | 3.6 | . | 18.2 | -7.8 | . | . | . | . | .
CCOC(=O)c1cnc(SC)nc1N1CCCC1 | 55.5* | 0.8 | -13.0 | -45.8 | 2.7 | -1.8 | 51.6* | 55.6* | 41.9
Cc1ccc([N+](=O)[O-])cc1NC(=O)c1ccc(C(C)(C)C)cc1 | 56.5* | -1.0 | -7.5 | 1.3 | -14.8 | -2.5 | 51.2* | 44.3 | 28.1
FC(F)(F)Sc1ccc(NC(=S)NCc2ccccc2)cc1 | 52.8* | -0.9 | -17.0 | 26.6 | 18.9 | 0.7 | 23.6 | . | .
CCOc1ccccc1N1CCN(C(=O)c2cc3cc(OC)ccc3[nH]2)CC1 | 8.3 | -1.8 | -4.1 | 0.4 | 4.7 | -3.9 | . | . | .
CCOC(=O)c1c(-c2ccccc2)nc2ccccn12 | 96.9* | 2.0 | -43.8 | . | 87.2* | -1.4 | 98.6* | 99.1* | 98.8*
COc1ccc(NC(=O)C23CC4CC(CC(Cl)(C4)C2)C3)cc1S(=O)(=O)N1CCOCC1 | 5.4 | . | . | 7.6 | . | . | . | . | .
Cn1cnc2cc(NCc3ccc(Cl)cc3)ccc21 | 29.7 | -0.9 | -17.6 | -15.8 | 9.8 | -1.2 | . | . | .
N#Cc1nc(COc2ccccc2)oc1N1CCCC1 | 74.6* | 2.4 | 4.4 | 518.6 | 14.8 | -0.9 | 48.6* | 79.3* | 63.5*
CC(NC(=O)CCSCc1ccccc1F)c1ccccc1 (stereo unspecified) | 12.7 | -4.8 | 0.1 | 1.6 | -4.7 | -3.5 | . | . | .
CCCC[C@H]1COCCS(=O)(=O)N1Cc1ccc(Br)cc1 | 28.8 | -2.4 | 6.5 | 31.0 | 7.4 | -1.0 | . | . | .
CCOC(=O)c1cc(C(=O)c2cccs2)n2ccc(C(C)=O)cc12 | 54.0* | -5.5 | 11.3 | 0.4 | 20.8 | -5.6 | 51.0* | 51.6* | 47.4
Nc1ccccc1SSc1ccccc1N | 0.0 | -2.7 | 5.0 | 7.8 | 1.6 | -3.5 | . | . | .
